Data: ChEMBL document CHEMBL2163257 (J Med Chem, 2012)
The source made the active and inactive calls. No cut-off for these calls is given here.

Key:
Histamine H2 receptor [1] = biological target: T1, Histamine H2 receptor (Homo sapiens, UniProt P25021); assay: Intrinsic agonist activity at human H2R-Gsalphas expressed in Sf9 cells by steady state GTPase activity assay relative to histamine; format: functional
Summary of the method: (§1)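 Steady-state GTPase assay with Sf9 membranes (5–20 µg protein) expressing hH2R- or gpH2R-Gsαs, in 50 mM Tris-HCl pH 7.4. Mix: 1.0 mM MgCl2, 100 µM EDTA, 100 nM GTP, 100 µM AppNHp, 5 mM creatine phosphate, creatine kinase, 0.2% BSA, ligand 0.1 nM–10 µM. After 2 min at 25 °C, [γ-32P]GTP or [γ-33P]GTP was added and reacted 20 min at 25 °C. Charcoal stop; released Pi counted. Emax referenced to histamine (1.0). Two to six experiments, duplicate.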

[2] = biological target: Histamine H2 receptor (Cavia porcellus) (UniProt P47747); assay: Intrinsic agonist activity at guinea pig H2R-Gsalphas expressed in Sf9 cells by steady state GTPase activity assay relative to histamine; format: functional; summary of the method: as §1
Chain of Histamine H2 receptor (Cavia porcellus) (P47747 whole entry, the tested form may be a part): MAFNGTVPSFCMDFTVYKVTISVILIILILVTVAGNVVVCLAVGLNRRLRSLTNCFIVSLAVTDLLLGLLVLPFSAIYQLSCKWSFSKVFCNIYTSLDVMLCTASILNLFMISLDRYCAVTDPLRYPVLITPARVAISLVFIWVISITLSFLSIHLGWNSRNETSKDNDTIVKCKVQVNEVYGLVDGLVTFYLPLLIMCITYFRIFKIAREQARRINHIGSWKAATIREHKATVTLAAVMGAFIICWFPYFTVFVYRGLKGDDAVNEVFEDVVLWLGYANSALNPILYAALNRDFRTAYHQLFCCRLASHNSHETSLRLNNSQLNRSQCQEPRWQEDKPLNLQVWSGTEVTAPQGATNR

[3] = Agonist activity at guinea pig H2R hE2 loop Gsalphas mutant containing human H2 receptor E2 loop expressed in Sf9 cells by steady state GTPase activity assay; format: functional; details: Cavia porcellus
Summary of the method: (§2)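 Mutant H2R-Gsαs fusion proteins in Sf9 membranes were tested by steady-state GTPase hydrolysis: 1.0 mM MgCl2, 100 nM GTP, AppNHp/creatine phosphate regeneration, pH 7.4 Tris, 20 min at 25 °C with [γ-32P/33P]GTP, charcoal separation of Pi.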

[4] = Agonist activity at human H2R-C17Y-A271D Gsalphas mutant containing human H2 receptor E2 loop expressed in Sf9 cells by steady state GTPase activity assay; format: functional; summary of the method: as §2
Histamine H4 receptor [5] = biological target: T2, Histamine H4 receptor (Homo sapiens, UniProt Q9H3N8); assay: Agonist activity at human H4R-RGS19 Galphai2 Gbeta1gamma2 expressed in Sf9 cells by steady state GTPase activity assay relative to histamine; format: functional
T2 sequence (Q9H3N8 whole entry): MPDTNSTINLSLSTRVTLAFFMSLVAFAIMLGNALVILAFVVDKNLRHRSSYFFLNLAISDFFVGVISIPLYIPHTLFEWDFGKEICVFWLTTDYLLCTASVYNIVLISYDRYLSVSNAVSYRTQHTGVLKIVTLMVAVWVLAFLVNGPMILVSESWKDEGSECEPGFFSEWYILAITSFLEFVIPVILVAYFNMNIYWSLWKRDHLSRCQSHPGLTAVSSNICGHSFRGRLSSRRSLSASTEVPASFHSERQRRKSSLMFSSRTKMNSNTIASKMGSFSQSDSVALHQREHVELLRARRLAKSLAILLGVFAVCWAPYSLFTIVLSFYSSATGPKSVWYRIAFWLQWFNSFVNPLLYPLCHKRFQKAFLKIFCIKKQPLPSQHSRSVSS
Summary of the method: (§3)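 Sf9 membranes coexpressing hH4R-RGS19 with Gαi2 and Gβ1γ2 were assayed for GTP hydrolysis with 5.0 mM MgCl2 and 100 mM NaCl (final), 100 nM GTP, 50 mM Tris-HCl pH 7.4. Ligands spanned 0.1 nM–1 mM. Preincubation was 2 min, then 20 min at 25 °C with [γ-32P]GTP or [γ-33P]GTP. Charcoal quench; Pi counted. Sigmoidal nonlinear regression; efficacy relative to histamine.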

Histamine H4 receptor [6] = biological target: T2, Histamine H4 receptor; assay: Agonist activity at human H4R-RGS19 Galphai2 Gbeta1gamma2 expressed in Sf9 cells at 0.1 nM to 1 mM by steady state GTPase activity assay; format: functional; summary of the method: as §3
Histamine H3 receptor = Histamine H3 receptor (Homo sapiens, UniProt Q9Y5N1); assay: Agonist activity at human H3R-Galphai2-Gbeta1gamma2-RGS4 expressed in Sf9 cells 0.1 nM to 1 mM by steady state GTPase activity assay; format: functional
Chain of Histamine H3 receptor (Q9Y5N1 whole entry): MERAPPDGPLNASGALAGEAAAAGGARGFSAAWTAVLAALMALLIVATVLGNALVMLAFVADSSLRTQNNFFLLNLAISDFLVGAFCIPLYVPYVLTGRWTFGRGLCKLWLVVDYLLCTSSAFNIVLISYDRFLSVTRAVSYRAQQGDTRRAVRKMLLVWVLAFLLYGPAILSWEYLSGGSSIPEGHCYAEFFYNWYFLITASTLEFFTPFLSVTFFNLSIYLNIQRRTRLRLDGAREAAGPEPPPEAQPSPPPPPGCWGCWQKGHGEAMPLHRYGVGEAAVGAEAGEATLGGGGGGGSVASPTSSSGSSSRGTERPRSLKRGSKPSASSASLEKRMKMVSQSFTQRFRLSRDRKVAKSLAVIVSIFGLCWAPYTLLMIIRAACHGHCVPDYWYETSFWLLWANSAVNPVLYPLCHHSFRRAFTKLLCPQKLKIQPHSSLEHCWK

[7] = biological target: Histamine H2 receptor (Cavia porcellus) (UniProt P47747); assay: Potency index, ratio of pEC50 for compound to pEC50 for histamine at guinea pig H2R-Gsalphas expressed in Sf9 cells at 0.1 nM to 10 uM by steady state GTPase activity assay
Summary of the method: (§4)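 Sf9 membranes expressing human or guinea pig H2R-Gsαs fusion protein, 1.0 mM MgCl2, ATP, 100 nM GTP, AppNHp, creatine phosphate/kinase, BSA, Tris pH 7.4. Agonists 0.1 nM–10 μM, [γ-32P/33P]GTP hydrolysis 20 min at 25 °C, Pi counted. Curves fit by sigmoidal nonlinear regression. Potency given relative to histamine (set to 1.0). Two to six independent experiments in duplicate.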

Histamine H2 receptor [8] = biological target: Histamine H2 receptor (Cavia porcellus, UniProt P47747); assay: Agonist activity at guinea pig H2R-Gsalphas expressed in Sf9 cells at 0.1 nM to 10 uM by steady state GTPase activity assay; format: functional
Chain of Histamine H2 receptor (Cavia porcellus, UniProt P47747) (P47747 whole entry): as the sequence (P47747 whole entry, the tested form may be a part) above
Summary of the method: as §1, with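 “counted.” for “counted. Emax referenced to histamine (1.0).”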

Histamine H2 receptor [9] = biological target: T1, Histamine H2 receptor; assay: Agonist activity at human H2R-Gsalphas expressed in Sf9 cells at 0.1 nM to 10 uM by steady state GTPase activity assay
[10] = biological target: Histamine H1 receptor (Homo sapiens) (UniProt P35367); assay: Antagonist activity at human H1R-RGS4 expressed in Sf9 cells by steady state GTPase activity assay; format: functional
Chain of Histamine H1 receptor (Homo sapiens) (P35367 whole entry): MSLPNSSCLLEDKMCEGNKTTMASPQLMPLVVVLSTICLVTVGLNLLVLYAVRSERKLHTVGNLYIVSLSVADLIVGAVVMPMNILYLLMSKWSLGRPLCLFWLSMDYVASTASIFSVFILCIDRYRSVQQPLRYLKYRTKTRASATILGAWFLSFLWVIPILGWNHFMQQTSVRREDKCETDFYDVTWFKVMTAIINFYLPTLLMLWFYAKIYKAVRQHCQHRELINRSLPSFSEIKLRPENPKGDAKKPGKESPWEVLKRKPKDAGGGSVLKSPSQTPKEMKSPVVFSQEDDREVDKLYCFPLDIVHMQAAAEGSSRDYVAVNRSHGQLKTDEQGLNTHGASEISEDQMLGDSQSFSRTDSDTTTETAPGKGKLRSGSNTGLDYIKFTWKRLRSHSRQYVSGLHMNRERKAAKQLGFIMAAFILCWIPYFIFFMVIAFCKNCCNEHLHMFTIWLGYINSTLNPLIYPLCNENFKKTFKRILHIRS
Summary of the method: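 Sf9 membranes (5–20 μg protein) co-expressing human H1R with RGS4. Reaction with 1.0 mM MgCl2, 100 μM ATP, 100 nM GTP, AppNHp, creatine phosphate/kinase, 0.2% BSA, 50 mM Tris-HCl pH 7.4. Histamine 100 nM with test ligand 10 nM–1 mM. [γ-32P/33P]GTP added, 20 min at 25 °C. Charcoal stop, released Pi counted. pKB from sigmoidal nonlinear fits.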

[11] = Selectivity index, ratio of EC50 for human H2R-Gsalphas to EC50 for guinea pig H2R-Gsalphas by steady state GTPase activity assay
Histamine H2 receptor [12] = biological target: T1, Histamine H2 receptor; assay: Potency index, ratio of pEC50 for compound to pEC50 for histamine at human H2R-Gsalphas expressed in Sf9 cells at 0.1 nM to 10 uM by steady state GTPase activity assay; summary of the method: as §4
[13] = biological target: Histamine H2 receptor (Cavia porcellus) (UniProt P47747); assay: Intrinsic agonist activity at H2R in spontaneously beating guinea pig right atrium assessed as increase in heart rate relative to histamine; format: functional, tissue-based; details: Cardiac atrium
Summary of the method: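 Isolated spontaneously beating guinea pig right atrium. Ligand stocks (10 mM) and dilutions were made in fresh bath fluid. Tissue was washed for 30 min and equilibrated for 15 min. […] Emax is relative to maximal histamine heart-rate increase. Three to five experiments.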

[14] = biological target: Histamine H2 receptor (Cavia porcellus) (UniProt P47747); assay: Agonist activity at H2R in spontaneously beating guinea pig right atrium assessed as increase in heart rate in presence of 100 uM H2R antagonist cimetidine; format: functional, tissue-based; details: Cardiac atrium

T1 sequence (P25021 whole entry): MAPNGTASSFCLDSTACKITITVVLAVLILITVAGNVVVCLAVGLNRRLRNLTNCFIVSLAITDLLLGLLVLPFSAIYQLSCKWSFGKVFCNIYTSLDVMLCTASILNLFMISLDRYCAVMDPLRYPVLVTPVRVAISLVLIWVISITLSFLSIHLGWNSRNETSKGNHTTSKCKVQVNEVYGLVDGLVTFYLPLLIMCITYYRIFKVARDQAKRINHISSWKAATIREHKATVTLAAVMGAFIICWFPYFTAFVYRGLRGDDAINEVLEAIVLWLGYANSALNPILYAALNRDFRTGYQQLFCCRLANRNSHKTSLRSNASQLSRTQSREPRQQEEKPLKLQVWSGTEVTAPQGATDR

SMILES | Intrinsic activity (Histamine H2 receptor [1]) | Intrinsic activity [2] | Activity [3] | Activity [4] | Intrinsic activity [13] | also measured
N/C(=N\C(=O)CCCCCCCCCCCCCCC(=O)/N=C(\N)NCCCc1cnc(N)s1)NCCCc1cnc(N)s1 | 0.14 | 0.59 |  |  |  | 
N/C(=N\C(=O)CCCCCCC(=O)/N=C(\N)NCCCc1cnc(N)s1)NCCCc1cnc(N)s1 | 0.79 | 1 | Active | Active |  | 
N/C(=N\C(=O)CCCCC(=O)/N=C(\N)NCCCc1c[nH]cn1)NCCCc1c[nH]cn1 | 0.68 | 1 |  |  |  | Intrinsic activity (Histamine H4 receptor [5]): 0.42; EC50 (Histamine H4 receptor [6]): 79.4 nM; EC50 (Histamine H3 receptor): > 10000 nM
N/C(=N\C(=O)CCCCCCC(=O)/N=C(\N)NCCCc1c[nH]cn1)NCCCc1c[nH]cn1 | 0.77 | 1.18 |  |  |  | Ratio [7]: 372; EC50 (Histamine H2 receptor [8]; read-out: pEC50 (converted)): 3.24 nM; EC50 (Histamine H2 receptor [9]): 56.2 nM; pKb [10]: 6.7; Intrinsic activity (Histamine H4 receptor [5]): 0.51; Ratio EC50 [11]: 17.4; EC50 (Histamine H4 receptor [6]): 41.7 nM; Ratio (Histamine H2 receptor [12]): 22.4; EC50 (Histamine H3 receptor): 4.17 nM
Cc1nc(N)sc1CCCN/C(N)=N/C(=O)CCCCCCCCCCCCCCCCCCCCC(=O)/N=C(\N)NCCCc1sc(N)nc1C |  | 0.58 |  |  | 0.62 | 
N/C(=N\C(=O)CCCCCCCCCCCCCCCCCCCCC(=O)/N=C(\N)NCCCc1c[nH]cn1)NCCCc1c[nH]cn1 |  | 0.19 |  |  |  | 
Cc1nc(N)sc1CCCN/C(N)=N/C(=O)CCCCCCCCC(=O)/N=C(\N)NCCCc1sc(N)nc1C | 0.53 | 0.79 | Active | Active | 0.62 | 
N/C(=N\C(=O)CCCCCCCCCCCCCCCCCCCCC(=O)/N=C(\N)NCCCc1cnc(N)s1)NCCCc1cnc(N)s1 |  | 0.36 |  |  |  | 
Cc1nc(N)sc1CCCN/C(N)=N/C(=O)CCCCCCCCC(=O)/N=C(\N)NCCCc1cnc(N)s1 | 0.75 | 0.89 | Active | Active |  | 
Cc1nc(N)sc1CCN [AMTHAMINE] | 0.91 | 1.04 |  |  | 0.95 | 
N/C(=N\C(=O)CCCCCCCCC(=O)/N=C(\N)NCCCc1c[nH]cn1)NCCCc1c[nH]cn1 | 0.81 | 0.98 | Active | Active | 0.91 | Intrinsic activity (Histamine H4 receptor [5]): 0.44; EC50 (Histamine H4 receptor [6]): 8.51 nM; EC50 (Histamine H3 receptor): 1.78 nM
Cc1nc(N)sc1CCCN/C(N)=N/C(=O)CCCCCCC(=O)/N=C(\N)NCCCc1sc(N)nc1C | 0.62 | 0.81 | Active | Active | 0.64 | 
Cc1nc(N)sc1CCCN/C(N)=N/C(=O)CCCCCCCCCCCCCCC(=O)/N=C(\N)NCCCc1sc(N)nc1C | 0.12 | 0.51 | Active | Active | 0.53 | 
NC(=NCCCc1nnc[nH]1)NC(=O)CCCCCCCCC(=O)NC(N)=NCCCc1nnc[nH]1 |  |  |  |  |  | EC50 (Histamine H2 receptor [9]): 151 nM
Cc1nc(N)sc1CCCN/C(N)=N/C(=O)CCCCC(=O)/N=C(\N)NCCCc1sc(N)nc1C | 0.68 | 0.9 |  |  | 0.88 | %max [14]: 46%
Cc1nc(N)sc1CCCN/C(N)=N/C(=O)CCCCCCCCC(=O)/N=C(\N)NCCCc1c[nH]cn1 | 0.76 | 1.01 | Active | Active |  | Intrinsic activity (Histamine H4 receptor [5]): 0.52; EC50 (Histamine H4 receptor [6]): 8.51 nM; EC50 (Histamine H3 receptor): 2.88 nM
N=C(NCCCc1cnc[nH]1)NC(=O)CCCCCCCCCCCCCCCCCCCCC(=O)NC(N)=NCCCc1cnc[nH]1 |  |  |  |  |  | EC50 (Histamine H4 receptor [6]): > 1000 nM; EC50 (Histamine H3 receptor): 447 nM
Cc1nc(N)sc1CCCNC(=N)NC(=O)CCCCCCCCC(=O)NC(=N)NCCCc1sc(N)nc1C |  |  |  |  |  | EC50 (Histamine H2 receptor [8]; read-out: EC50): 0.39 nM
N/C(=N\C(=O)CCCCCCCCCCCCCCC(=O)/N=C(\N)NCCCc1c[nH]cn1)NCCCc1c[nH]cn1 | 0.29 | 0.85 |  |  |  | EC50 (Histamine H4 receptor [6]): 339 nM; EC50 (Histamine H3 receptor): > 1000 nM
Cc1nc(N)sc1CCCN/C(N)=N/C(=O)CCCCCCCCCCC(=O)/N=C(\N)NCCCc1sc(N)nc1C | 0.46 | 0.66 |  |  | 0.46 | 
N/C(=N\C(=O)CCCCCCCCC(=O)/N=C(\N)NCCCc1cnc(N)s1)NCCCc1cnc(N)s1 | 0.75 | 0.94 | Active | Active |  | 
N/C(=N\C(=O)CCCCCCCCC(=O)/N=C(\N)NCCCc1ncn[nH]1)NCCCc1ncn[nH]1 | 0.49 | 0.95 |  |  |  | 
Cc1nc(N)sc1CCCN/C(N)=N/C(=O)CCc1ccccc1 | 0.79 | 0.76 |  |  |  | 
Cc1nc(N)sc1CCCN/C(N)=N/C(=O)CCCCCCCC(=O)/N=C(\N)NCCCc1sc(N)nc1C | 0.48 | 0.9 |  |  | 0.71 | 
